In ChEMBL document CHEMBL4725448, “Substituted Azabicyclo[2.2.1]heptanes as Selective Orexin-1 Antagonists: Discovery of JNJ-54717793” (ACS Med Chem Lett, 2020):

Legend:
[1] = Cmax in rat assessed as NOAEL at 200 mg/kg/day, po administered as repeated dose for 13 days; type: ADME, organism-based; parameters: route oral, time 13 day, dose 200 mg/kg/day; conditions: in vivo
[2] = Dissociation constant, pKa of the compound; type: physicochemical
[3] = Lipophilicity, logD of the compound at pH 7.4; type: physicochemical; conditions: buffer
Orexin receptor type 2 = molecular target: T1, Orexin receptor type 2 (Homo sapiens, UniProt O43614); assay: Binding affinity to human OX2R
T1 sequence (O43614 whole entry): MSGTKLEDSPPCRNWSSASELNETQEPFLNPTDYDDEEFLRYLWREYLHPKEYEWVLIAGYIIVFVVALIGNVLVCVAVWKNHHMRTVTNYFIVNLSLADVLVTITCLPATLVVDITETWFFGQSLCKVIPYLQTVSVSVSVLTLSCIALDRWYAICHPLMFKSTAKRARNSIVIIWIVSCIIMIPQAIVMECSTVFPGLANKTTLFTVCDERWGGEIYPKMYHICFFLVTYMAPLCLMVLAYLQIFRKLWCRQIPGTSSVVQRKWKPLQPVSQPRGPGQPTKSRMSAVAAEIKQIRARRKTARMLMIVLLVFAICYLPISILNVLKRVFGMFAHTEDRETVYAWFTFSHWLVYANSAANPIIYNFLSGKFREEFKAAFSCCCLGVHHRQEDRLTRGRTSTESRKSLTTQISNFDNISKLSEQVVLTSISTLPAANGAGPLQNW

[4] = Ex vivo receptor occupancy at OX1R in Sprague-Dawley rat brain tenia tecta using [3H]SB-674042 labelling at 30 mg/kg, po measured after 0.5 hrs by autoradiography; type: functional
Procedure, shortened: (§1)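 Ex vivo OX1R binding autoradiography in rat tenia tecta after a 30 mg/kg po dose; percent occupancy read at 0.5 and 2 h.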

[5] = Ex vivo receptor occupancy at OX1R in Sprague-Dawley rat brain tenia tecta using [3H]SB-674042 labelling at 30 mg/kg, po measured after 2 hrs by autoradiography; type: functional; procedure, shortened: as §1
[6] = Ex vivo receptor occupancy at OX1R in Sprague-Dawley rat brain tenia tecta using [3H]SB-674042 labelling at 10 mg/kg, po measured after 2 hrs by autoradiography; type: functional
Procedure, shortened: (§2)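 Rats received a single oral dose, and OX1R occupancy was measured by ex vivo binding autoradiography in brain tenia tecta sections at 0.5, 2 and 6 h after dosing. Occupancy is expressed as percent. Brain and plasma drug levels (ng/mL) were also sampled at the 0.5 h time point.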

[7] = Ex vivo receptor occupancy at OX1R in Sprague-Dawley rat brain tenia tecta using [3H]SB-674042 labelling at 10 mg/kg, po measured after 6 hrs by autoradiography; type: functional; procedure, shortened: as §2
[8] = Drug concentration in Sprague-Dawley rat plasma at 30 mg/kg, po after 0.5 hrs by LC-MS/MS analysis; type: ADME, organism-based
Procedure, shortened: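 Brain and plasma levels (ng/mL) sampled 0.5 h after oral dosing at 10 or 30 mg/kg, alongside the ex vivo tenia tecta occupancy study.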

[9] = Stability in mouse liver microsomes assessed as extraction ratio; type: ADME, Microsome; conditions: read-out: ERH
[10] = Protein binding in rat brain assessed as free fraction; type: ADME, tissue-based
[11] = Permeability across apical to basolateral side in MDCK cells; type: ADME, cell-based, Canis lupus familiaris; conditions: dog
[12] = Clearance in mouse at 1 mg/kg, iv and 5 mg/kg, po; type: ADME, organism-based; conditions: in vivo
[13] = Cmax in mouse at 1 mg/kg, iv and 5 mg/kg, po; type: ADME, organism-based; parameters: dose 5 mg/kg; conditions: in vivo
[14] = Volume of distribution at steady state in mouse at 1 mg/kg, iv and 5 mg/kg, po; type: ADME, organism-based; conditions: in vivo, read-out: Vdss
[15] = Volume of distribution at steady state in rat at 1 mg/kg, iv and 5 mg/kg, po; type: ADME, organism-based; conditions: in vivo, read-out: Vdss
[16] = Volume of distribution at steady state in primate; type: ADME; conditions: primates; read-out: Vdss
[17] = AUC in rat assessed as NOAEL at 250 mg/kg, po administered as repeated dose for 5 days; type: ADME, organism-based; parameters: time 5 day, dose 250 mg/kg; conditions: in vivo
[18] = AUC in human at 50 mg/day; type: ADME; parameters: dose 50 mg
[19] = […] clearance in mouse at 1 mg/kg, iv and 5 mg/kg, po; type: ADME, organism-based; conditions: in vivo
[20] = […] clearance in rat at 1 mg/kg, iv and 5 mg/kg, po; type: ADME, organism-based; conditions: in vivo

## O=C(c1cccc(F)c1-c1ncccn1)N1[C@@H]2CC[C@H]1[C@H](Nc1cnc(C(F)(F)F)cn1)C2
[1]
  Cmax: 6980 ng/mL
[2]
  pKa: < 2
[3]
  logD: 2.18
Orexin receptor type 2
  Ki: 700 nM
[4]
  Activity: 100%
[5]
  Activity: 100%
[6]
  Activity: 41%
[7]
  Activity: 17%
[8]
  concentration at 0.5 h: 4960 ng/mL
[9]
  hepatic extraction ratio: 0.4
[10]
  fraction unbound: 0.09
[11]
  Papp A→B: 1.95 ×10⁻⁶ cm/s
[12]
  clearance: 21 mL/min/kg
[13]
  Cmax: 1500 ng/mL
[14]
  Vd: 1.1 L/kg
[15]
  Vd: 1.4 L/kg
[16]
  Vd: 0.8 L/kg
[17]
  AUC at 120 h: 101000 ng·h/mL
[18]
  AUC: 6870 ng·h/mL
[19]
  clearance: 29 mL/min/kg
[20]
  clearance: 17 mL/min/kg
